Assay results gathered from unrelated publications.
Protocols differ between the studies behind these lines.
Target: Beta-2 adrenergic receptor (ADRB2, Homo sapiens, UniProt P07550)
Tested at: 10 µM

CCN(CC)c1ccc(C2Nc3ccc(C(=O)c4ccccc4)cc3NC3=C2C(=O)CC(C)(C)C3)cc1 (stereo not shown)  inhibition (ligand displacement; radioligand): 1%
O=C1N=C(N2CCCCN2)S/C1=C\c1ccc(F)cc1O  inhibition (ligand displacement; radioligand): < 10%
CN1CCN(c2ccnc(NCCc3ccccc3)n2)CC1  inhibition (ligand displacement): -3.49%
O=C(Nc1ccc(S(=O)(=O)N2CCC(Cl)CC2)cc1)c1ccc([N+](=O)[O-])o1  inhibition (ligand displacement; radioligand): 17%
CCCNc1nc2ccccc2n1Cc1ccc(Cl)cc1  inhibition (ligand displacement): -10.2%
Ic1cccc2cnccc12  inhibition (ligand displacement; radioligand): 0%
Oc1cccc(Nc2nc(-c3ccc(F)cc3F)cs2)c1  inhibition (cell-free assay): 4%
N#Cc1cc(Cn2c(N3CCCC3)nc3ccccc32)ccc1F  inhibition (ligand displacement): 0%
CC(=O)N1CCC(c2ccc(C(=O)NC3=NCCN3)cc2C(F)(F)F)CC1  inhibition (ligand displacement): -14.2%
O=C(c1ccc(F)cc1)N(Cc1ccccc1)C1CCCCC1  inhibition (cell-free assay): 7%
